Laboratory results taken from ChEMBL document CHEMBL5244249, “Discovery of tofacitinib derivatives as orally active antitumor agents based on the scaffold hybridization strategy” (Eur J Med Chem, 2020).

Assays:
BGC-823 = assay: Antiproliferative activity against human BGC-823 cells assessed as inhibition of cell growth incubated for 72 hrs by MTT assay; type: functional, cell-based; settings: BGC-823, 72 h
Summary of the method: (§1)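 Antiproliferative screen in gastric cancer lines MGC-803, HGC-27 and BGC-823 by MTT assay; IC50 reported as mean ± SD.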

HGC-27 = assay: Antiproliferative activity against human HGC-27 cells assessed as inhibition of cell growth incubated for 72 hrs by MTT assay; type: functional, cell-based; settings: HGC-27, 72 h; summary of the method: as §1
MGC-803 = assay: Antiproliferative activity against human MGC-803 cells assessed as inhibition of cell growth incubated for 72 hrs by MTT assay; type: functional, cell-based; settings: MGC-803, 72 h; summary of the method: as §1
[1] = Cytotoxicity against human GES1 cells assessed as inhibition of cell growth incubated for 72 hrs by MTT assay; type: toxicity, cell-based
MCF7 = assay: Antiproliferative activity against human MCF7 cells assessed as inhibition of cell growth incubated for 72 hrs by MTT assay; type: functional, cell-based; settings: MCF7, 72 h
PC-9 = assay: Antiproliferative activity against human PC-9 cells assessed as inhibition of cell growth incubated for 72 hrs by MTT assay; type: functional, cell-based; settings: PC-9, 72 h
NCI-H1975 = assay: Antiproliferative activity against human NCI-H1975 cells assessed as inhibition of cell growth incubated for 72 hrs by MTT assay; type: functional, cell-based; settings: NCI-H1975, 72 h

Row | SMILES | IC50 (BGC-823) [µM] | IC50 (HGC-27) [µM] | IC50 (MGC-803) [µM] | IC50 at 72 h [1] [µM] | IC50 (MCF7) [µM] | IC50 (PC-9) [µM] | IC50 (NCI-H1975) [µM]
1 | Cc1cc(N2CC[C@@H](C)[C@@H](N(C)c3ncnc4[nH]ccc34)C2)n2nc(SCc3cc(=O)oc4c3ccc3ccccc34)nc2n1 | > 100 | > 100 | > 100 | > 100 |  |  | 
2 | Cc1cc(N2CC[C@@H](C)[C@@H](N(C)c3ncnc4[nH]ccc34)C2)n2nc(SCC3CCCCC3)nc2n1 | 16.3 | 11.5 | 9.17 | 98.2 |  |  | 
3 | Cc1cc(N2CC[C@@H](C)[C@@H](N(C)c3ncnc4[nH]ccc34)C2)n2nc(SCc3ccccc3Br)nc2n1 | 81.1 | 21.3 | 27 | > 100 |  |  | 
4 | COc1ccc(CSc2nc3nc(C)cc(N4CC[C@@H](C)[C@@H](N(C)c5ncnc6[nH]ccc56)C4)n3n2)cc1 | 69.9 | 18.2 | 15.2 | > 100 |  |  | 
5 | CCCSc1nc2nc(C)cc(N3CC[C@@H](C)[C@@H](N(C)c4ncnc5[nH]ccc45)C3)n2n1 | 51.2 | 20.9 | 15.5 | 67.1 |  |  | 
6 | Cc1cc(N2CC[C@@H](C)[C@@H](N(C)c3ncnc4[nH]ccc34)C2)n2nc(SCc3ccc([N+](=O)[O-])cc3)nc2n1 | 59.6 | 29.4 | 26.9 | 36.6 |  |  | 
7 | C[C@@H]1CCN(C(=O)CC#N)C[C@@H]1N(C)c1ncnc2[nH]ccc12 [TOFACITINIB] |  |  | > 100 |  | > 100 | > 100 | > 100
8 | Cc1cc(N2CC[C@@H](C)[C@@H](N(C)c3ncnc4[nH]ccc34)C2)n2nc(SCc3csc4ccc(Cl)cc34)nc2n1 | > 100 | > 100 | > 100 | > 100 |  |  | 
9 | Cc1cc(N2CC[C@@H](C)[C@@H](N(C)c3ncnc4[nH]ccc34)C2)n2nc(SCC3CC3)nc2n1 | 36.5 | 21.4 | 9.54 | 27.9 |  |  | 
10 | Cc1cc(N2CC[C@@H](C)[C@@H](N(C)c3ncnc4[nH]ccc34)C2)n2nc(SCc3cc(Cl)ccc3Cl)nc2n1 | 18.9 | 19.2 | 9.85 | 87.5 |  |  | 
11 | Cc1cc(N2CC[C@@H](C)[C@@H](N(C)c3ncnc4[nH]ccc34)C2)n2nc(SCc3ccc(Br)cc3)nc2n1 | 28 | 19.5 | 4.02 | 55.6 |  |  | 
12 | Cc1cc(N2CC[C@@H](C)[C@@H](N(C)c3ncnc4[nH]ccc34)C2)n2nc(SCc3ccc(Cl)cc3)nc2n1 | 26.3 | 18.4 | 16 | > 100 |  |  | 
13 | C#CCSc1nc2nc(C)cc(N3CC[C@@H](C)[C@@H](N(C)c4ncnc5[nH]ccc45)C3)n2n1 | 62.1 | 35.1 | 18.1 | > 100 |  |  | 
14 | Cc1ccc(CSc2nc3nc(C)cc(N4CC[C@@H](C)[C@@H](N(C)c5ncnc6[nH]ccc56)C4)n3n2)cc1 | 69.5 | 15.2 | 5.86 | 82.5 |  |  | 
15 | Cc1cc(N2CC[C@@H](C)[C@@H](N(C)c3ncnc4[nH]ccc34)C2)n2nc(SCCCc3ccccc3)nc2n1 | > 100 | > 100 | > 100 | > 100 |  |  | 
16 | Cc1cc(N2CC[C@@H](C)[C@@H](N(C)c3ncnc4[nH]ccc34)C2)n2nc(SCc3ccccc3)nc2n1 | 14.3 | 13.9 | 5.87 | 67.2 |  |  | 
17 | C=CCSc1nc2nc(C)cc(N3CC[C@@H](C)[C@@H](N(C)c4ncnc5[nH]ccc45)C3)n2n1 | 40.9 | 35.2 | 32.5 | > 100 |  |  | 
18 | C[C@@H]1CCN(c2cc(-c3ccccc3)nc3ncnn23)C[C@@H]1N(C)c1ncnc2[nH]ccc12 | > 100 | > 100 | 84.9 | > 100 |  |  | 
19 | CCc1cc(N2CC[C@@H](C)[C@@H](N(C)c3ncnc4[nH]ccc34)C2)n2ncnc2n1 | 82.2 | > 100 | 80.2 | > 100 |  |  | 
20 | Cc1cc(N2CC[C@@H](C)[C@@H](N(C)c3ncnc4[nH]ccc34)C2)n2ncnc2n1 | 67.4 | 11.3 | 4.35 | 57.9 | 33.8 | 20.9 | 22.2
21 | Cc1cc(N2CC[C@@H](C)[C@@H](N(C)c3ncnc4[nH]ccc34)C2)n2nc(SCc3ccc(F)cc3)nc2n1 | 44.3 | 26 | 11.9 | 12.3 |  |  | 
22 | Cc1cc(N2CC[C@@H](C)[C@@H](N(C)c3ncnc4[nH]ccc34)C2)n2nc(SCc3nc4ccccc4[nH]3)nc2n1 | > 100 | > 100 | 21.2 | 40.2 |  |  | 
23 | C[C@@H]1CCN(c2c3c(nc4ncnn24)CCC3)C[C@@H]1N(C)c1ncnc2[nH]ccc12 | > 100 | 50.5 | 55.9 | > 100 |  |  | 
24 | O=c1[nH]cc(F)c(=O)[nH]1 [FLUOROURACIL] | 5.89 | 5.75 | 3.79 | 2.37 | 4.76 | 3.25 | 2.67
25 | Cc1cc(N2CC[C@@H](C)[C@@H](N(C)c3ncnc4[nH]ccc34)C2)n2nc(SCCc3ccccc3)nc2n1 | 28 | 11.8 | 6.19 | 66.2 |  |  | 
26 | Cc1cc(N2CC[C@@H](C)[C@@H](N(C)c3ncnc4[nH]ccc34)C2)n2nc(SCc3ccc(F)c(Cl)c3)nc2n1 | 98.9 | > 100 | 52 | > 100 |  |  | 
27 | Cc1nc2nc(SCc3ccc(Cl)cc3)nn2c(N2CC[C@@H](C)[C@@H](N(C)c3ncnc4[nH]ccc34)C2)c1C | > 100 | > 100 | 90.5 | 99.2 |  |  | 
28 | CCCCCc1c(C)nc2nc(SCc3ccc(Cl)cc3)nn2c1N1CC[C@@H](C)[C@@H](N(C)c2ncnc3[nH]ccc23)C1 | 32.3 | > 100 | > 100 | > 100 |  |  | 
